PMC6248884 (European journal of medicinal chemistry, 2018)
Where two headings read alike, the source gives them in different places. Square brackets hold non-standard residues; d marks the D form. Peptide text beside a SMILES is read from it. * marks the point of attachment. Dolaproine = CO[C@@H]([C@@H]1CCCN1)[C@@H](C)C(=O)O; Dil = CC[C@H](C)[C@H](NC)[C@@H](CC(=O)O)OC; X1 = C[C@@H](N*)[C@@H](O)c1ccccc1; NMeV = CN[C@H](C(=O)O)C(C)C

Key:
[1] = tested on: NCI-H460 cells; test: Cytotoxicity assay to NCI-H460 human lung carcinoma cells; type: cell-based
[2] = biological target: ChT-L site of the proteasome; test: Binding affinity to the ChT-L site of the proteasome; type: biochemical; conditions: read-out: IC50, ChT-L site of the proteasome; proteasome source not stated
[3] = tested on: HCT116 cells; test: Cytotoxicity to HCT116 colon adenocarcinoma cell line; type: cell-based
[4] = biological target: human 20S proteasome ChT-L site (Homo sapiens, UniProt P20618+P28074); test: Proteasome inhibition assay, chymotrypsin-like site, fluorogenic substrate; type: biochemical
How it was run: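 Human recombinant 20S proteasome, 3 µg/mL in buffer (100 mM Tris pH 7.5, 0.5 mM EDTA, 0.03% SDS), preincubated 30 min at 37 °C with test compound or 25% DMSO vehicle. Reaction started with site-selective AMC substrate (Suc-LLVY-AMC for ChT-L) and run 30 min at 37 °C. Eleven-point 3-fold series, 1.0 µM–[…] final, in triplicate. Fluorescence read at ex 365/em 450 nm; data scaled to internal controls; IC50 from four-parameter logistic fit.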

[5] = tested on: SKBR3 cells (Her2+); test: Cell proliferation assay; type: cell-based
[6] = biological target: human 20S proteasome C-L site (Homo sapiens, UniProt P28072+Q99436); test: Proteasome inhibition assay, caspase-like site, fluorogenic substrate; type: biochemical
[7] = biological target: human 20S proteasome T-L site (Homo sapiens, UniProt P49720+Q99436); test: Proteasome inhibition assay, trypsin-like site, fluorogenic substrate; type: biochemical
[8] = tested on: MDA-MB-468 cells (Her2-); test: Cell proliferation assay; type: cell-based
[9] = tested on: MDA-MB-231 cells (Her2-); test: Cell proliferation assay; type: cell-based; conditions: read-out: MDA-MB-231 IC50, Table 5
[10] = read-out: NCI-H460 IC50, Table 1, NCI-H460 cell line
[11] = Homo sapiens, HCT-116, read-out: HCT116 IC50
[12] = Homo sapiens, NCI-H460, read-out: NCI-H460 IC50
[13] = Homo sapiens, SK-BR-3, read-out: SKBR3 IC50
[14] = Homo sapiens, MDA-MB-468, read-out: MDA-MB-468 IC50

Row | IC50 [4] [nM] | Structure (SMILES) | IC50 [3, 11] [nM] | IC50 [1, 12] [nM] | other results
1 |  | CC(C)CC(NC(=O)C(CCS(C)(=O)=O)NC(=O)C(NC(=O)CCCCCN)C(C)C)C(=O)C1(C)CO1 (centres unmarked) [Analogue 6] |  |  | IC50 [1, 10]: 860 nM; IC50 [2]: 539 nM
2 | 42.2 ± 5.4 | CCCCCC(=O)N[C@H](C(=O)N[C@@H](CCS(=O)(=O)CCN)C(=O)N[C@@H](CC(C)C)C(=O)[C@@]1(C)CO1)C(C)C [Analogue 7, N-((S)-1-(((S)-4-((2-aminoethyl)sulfonyl)-1-(((S)-4-methyl-1-((R)-2-methyloxiran-2-yl)-1oxopentan-2-yl)amino)-1-oxobutan-2-yl)amino)-3-methyl-1-oxobutan-2-yl)hexanamide] | 624 | 34 | 
3 | 14.2 ± 2.4 | CCCCCC(=O)N[C@H](C(=O)N[C@@H](CCS(=O)(=O)CCNC(=O)OC(C)(C)C)C(=O)N[C@@H](CC(C)C)C(=O)[C@@]1(C)CO1)C(C)C [Analogue 7-Boc, tert-Butyl (2-(((S)-3-((S)-2-hexanamido-3-methylbutanamido)-4-(((S)-4-methyl-1-((R)-2methyloxiran-2-yl)-1-oxopentan-2-yl)amino)-4-oxobutyl)sulfonyl)ethyl)carbamate] | 4.8 ± 0.27 | 2.1 ± 0.16 | 
4 |  | CC(C)C[C@H](NC(=O)[C@H](CCS(=O)(=O)CCN)NC(=O)[C@H](Cc1ccccc1)NC(=O)Cc1ccccc1)C(=O)[C@@]1(C)CO1 [Analogue 8, (S)-4-((2-Aminoethyl)sulfonyl)-N-((S)-4-methyl-1-((R)-2-methyloxiran-2-yl)-1-oxopentan-2yl)-2-((S)-3-phenyl-2-(2-phenylacetamido)propanamido)butanamide] | 165 | 34.2 | 
5 |  | CC(C)C[C@H](NC(=O)[C@H](CCS(=O)(=O)CCNC(=O)OC(C)(C)C)NC(=O)[C@H](Cc1ccccc1)NC(=O)Cc1ccccc1)C(=O)[C@@]1(C)CO1 [Analogue 8-Boc, tert-Butyl (2-(((S)-4-(((S)-4-methyl-1-((R)-2-methyloxiran-2-yl)-1-oxopentan-2-yl)amino)-4oxo-3-((S)-3-phenyl-2-(2-phenylacetamido)propanamido)butyl)sulfonyl)ethyl)carbamate] | 4.8 ± 0.35 | 8.5 ± 1.2 | 
6 |  | CCCCCC(=O)N[C@H](C(=O)N[C@@H](CCS(=O)(=O)CCN)C(=O)N[C@@H](Cc1ccccc1)C(=O)[C@@]1(C)CO1)C(C)C [Analogue 9, N-((S)-1-(((S)-4-((2-Aminoethyl)sulfonyl)-1-(((S)-1-((R)-2-methyloxiran-2-yl)-1-oxo-3phenylpropan-2-yl)amino)-1-oxobutan-2-yl)amino)-3-methyl-1-oxobutan-2-yl)hexanamide] | 882 | 33.4 | 
7 |  | CCCCCC(=O)N[C@H](C(=O)N[C@@H](CCS(=O)(=O)CCNC(=O)OC(C)(C)C)C(=O)N[C@@H](Cc1ccccc1)C(=O)[C@@]1(C)CO1)C(C)C [Analogue 9-Boc, tert-Butyl (2-(((S)-3-((S)-2-hexanamido-3-methylbutanamido)-4-(((S)-1-((R)-2methyloxiran-2-yl)-1-oxo-3-phenylpropan-2-yl)amino)-4oxobutyl)sulfonyl)ethyl)carbamate] | 1.3 ± 0.2 | 2.6 ± 0.12 | 
8 |  | C[C@]1(C(=O)[C@H](Cc2ccccc2)NC(=O)[C@H](CCS(=O)(=O)CCN)NC(=O)[C@H](Cc2ccccc2)NC(=O)Cc2ccccc2)CO1 [Analogue 10, (S)-4-((2-Aminoethyl)sulfonyl)-N-((S)-1-((R)-2-methyloxiran-2-yl)-1-oxo-3-phenylpropan-2yl)-2-((S)-3-phenyl-2-(2-phenylacetamido)propanamido)butanamide] | 698 | 304 | 
9 |  | CC(C)(C)OC(=O)NCCS(=O)(=O)CC[C@H](NC(=O)[C@H](Cc1ccccc1)NC(=O)Cc1ccccc1)C(=O)N[C@@H](Cc1ccccc1)C(=O)[C@@]1(C)CO1 [Analogue 10-Boc, tert-Butyl (2-(((S)-4-(((S)-1-((R)-2-methyloxiran-2-yl)-1-oxo-3-phenylpropan-2-yl)amino)-4oxo-3-((S)-3-phenyl-2-(2-phenylacetamido)propanamido)butyl)sulfonyl)ethyl)carbamate] | 10.9 ± 0.98 | 21 ± 1.3 | 
10 | 1.5 ± 0.2 | CCCCCC(=O)N[C@H](C(=O)N[C@@H](CCS(=O)(=O)c1ccc(N)cc1)C(=O)N[C@@H](CC(C)C)C(=O)[C@@]1(C)CO1)C(C)C [Analogue 13, N-((S)-1-(((S)-4-((4-Aminophenyl)sulfonyl)-1-(((S)-4-methyl-1-((R)-2-methyloxiran-2-yl)-1oxopentan-2-yl)amino)-1-oxobutan-2-yl)amino)-3-methyl-1-oxobutan-2-yl)hexanamide] | 2.6 ± 0.2 | 1.8 ± 0.1 | IC50 [5, 13]: 0.43 nM; IC50 [6]: 540 nM; IC50 [7]: 14 nM
11 |  | CCCCCC(=O)N[C@H](C(=O)N[C@@H](CCS(=O)(=O)c1ccc(NC(=O)OC(C)(C)C)cc1)C(=O)N[C@@H](CC(C)C)C(=O)[C@@]1(C)CO1)C(C)C [Analogue 13-Boc, tert-Butyl (4-(((S)-3-((S)-2-hexanamido-3-methylbutanamido)-4-(((S)-4-methyl-1-((R)-2methyloxiran-2-yl)-1-oxopentan-2-yl)amino)-4-oxobutyl)sulfonyl)phenyl)carbamate] | 4.9 ± 0.1 |  | 
12 | 1.9 ± 0.1 | CCCCCC(=O)N[C@H](C(=O)N[C@@H](CCC(=O)N[C@@H](CC(C)C)C(=O)[C@@]1(C)CO1)C(=O)N[C@@H](CC(C)C)C(=O)[C@@]1(C)CO1)C(C)C [Analogue 14, (S)-2-((S)-2-Hexanamido-3-methylbutanamido)-N1,N5-bis((S)-4-methyl-1-((R)-2methyloxiran-2-yl)-1-oxopentan-2-yl)pentanediamide] | 0.2 ± 0.1 | 5.4 ± 1 | IC50 [6]: 150 nM; IC50 [7]: 98 nM
13 | 5.6 | CCCCCC(=O)N[C@@H](Cc1ccc(N)cc1)C(=O)N[C@@H](CCC(=O)N[C@@H](CC(C)C)C(=O)[C@@]1(C)CO1)C(=O)N[C@@H](CC(C)C)C(=O)[C@@]1(C)CO1 [Analogue 15, (S)-2-((S)-3-(4-Aminophenyl)-2-hexanamidopropanamido)-N1,N5-bis((S)-4-methyl-1-((R)2-methyloxiran-2-yl)-1-oxopentan-2-yl)pentanediamide] | 53 | 29.8 | IC50 [5, 13]: 21 nM; IC50 [8, 14]: 30 nM; IC50 [6]: > 1000 nM; IC50 [7]: 315 nM
14 | 90 ± 13 | CC(C)C[C@H](NC(=O)CC[C@H](NC(=O)[C@@H](NC(=O)Cc1ccc(N)cc1)C(C)C)C(=O)N[C@@H](CC(C)C)C(=O)[C@@]1(C)CO1)C(=O)[C@@]1(C)CO1 [Analogue 16, (S)-2-((S)-2-(2-(4-Aminophenyl)acetamido)-3-methylbutanamido)-N1,N5-bis((S)-4-methyl1-((R)-2-methyloxiran-2-yl)-1-oxopentan-2-yl)pentanediamide] | 45 | 25.3 | IC50 [5, 13]: 25 nM; IC50 [8, 14]: 33 nM; IC50 [6]: > 1000 nM; IC50 [7]: 71.5 nM
15 | > 1000 | CCCCCC(=O)N[C@H](C(=O)N[C@@H](CCC(=O)N[C@@H](CC(C)C)C(=O)[C@@]1(C)CO1)C(=O)NC(CCS(=O)(=O)c1ccc(N)cc1)C(=O)OC)C(C)C (stereo partly drawn) [Analogue 17, Methyl 4-((4-aminophenyl)sulfonyl)-2-((S)-2-((S)-2-hexanamido-3-methylbutanamido)-5(((S)-4-methyl-1-((R)-2-methyloxiran-2-yl)-1-oxopentan-2-yl)amino)-5oxopentanamido)butanoate] | 5540 | > 10000 | IC50 [5, 13]: 2430 nM; IC50 [8, 14]: 1740 nM; IC50 [6]: > 1000 nM; IC50 [7]: > 1000 nM
16 |  | CCCCCC(=O)NC(C(=O)NC(CCSC)C(=O)NC(CC(C)C)C(=O)C1(C)CO1)C(C)C (centres unmarked) [Analogue 21] |  |  | IC50 ([3]; read-out: HCT116 IC50, Table 2, HCT116 cell line): 22 nM; IC50 ([1]; read-out: NCI-H460 IC50, Table 2, NCI-H460 cell line): 27 ± 2.6 nM
17 |  | CC[C@H](C)[C@@H]([C@@H](CC(=O)N1CCC[C@H]1[C@H](OC)[C@@H](C)C(=O)N[C@H](C)[C@@H](O)c1ccccc1)OC)N(C)C(=O)[C@@H](NC(=O)[C@@H](NC)C(C)C)C(C)C [MMAE, monomethyl auristatin E, reference compound] (H-[NMeV]V[Dil][Dolaproine]-X1) |  |  | IC50 ([5]; read-out: SKBR3 IC50, Table 5, Her2+ cell): 0.072 nM; IC50 ([8]; read-out: MDA-MB-468 IC50, Table 5, Her2- cell): 0.17 nM; IC50 [9]: 0.005 nM
18 |  | CCCCCC(=O)N[C@H](C(=O)N[C@@H](CCS(C)(=O)=O)C(=O)N[C@@H](CC(C)C)C(=O)[C@@]1(C)CO1)C(C)C [carmaphycin B, reference compound] |  |  | IC50 [1, 10]: 6 nM
